Converted amounts (≈) assume the structure as drawn.

The text below walks through data of ChEMBL document CHEMBL1914331, “N-O chemistry for antibiotics: discovery of N-alkyl-N-(pyridin-2-yl)hydroxylamine scaffolds as selective antibacterial agents using nitroso Diels-Alder and ene chemistry” (J Med Chem, 2011).

For series [1], the system named is Micrococcus luteus. The series is described as follows: Antimicrobial activity against Micrococcus luteus ATCC 10240 assessed after 18 hrs by broth microdilution method. It counts as functional. The note with it: ATCC 10240, 18 h. The method in brief: (§1)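 CLSI broth microdilution in cation-adjusted MHII broth. 20 mM DMSO stocks were diluted to 512 µM, then serially 2-fold, giving final 128–0.0625 µM with 5×10⁵ CFU/mL inoculum. Incubated 18 h at 37 °C. MIC90 was the lowest concentration giving 90% inhibition by visual turbidity versus DMSO wells. Run in triplicate.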

A further series relates to MCF7. The series is described as follows: Cytotoxicity against human MCF7 cells. In kind it is cell-based.
The next series has as its system PC-3. The series is described as follows: Cytotoxicity against human PC3 cells. In kind it is cell-based.
Series [2] has as its system Micrococcus luteus. Nature of the series: Antimicrobial activity against Micrococcus luteus ATCC 10240 after 24 hrs by Kirby-Bauer agar diffusion assay. It counts as functional. The gist of the method:
(§2)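 Modified Kirby-Bauer well diffusion. Overnight LB cultures (18–24 h) were standardized in 0.9% saline to 0.5 McFarland and mixed into melted MHII agar at 47–50 °C, giving ~5×10³ CFU/mL. 9 mm wells received 50 µL of 2.0 mM compound in 10:1 MeOH:DMSO. Plates were incubated 24 h at 37 °C, then growth-inhibition zone diameter was measured (mm) by caliper.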
In general terms: Agar diffusion results depend on both activity and mobility in agar.

For series [3], the system named is Staphylococcus aureus. Nature of the series: Antimicrobial activity against Staphylococcus aureus SG511 assessed after 18 hrs by broth microdilution method. In kind it is functional. To be noted: SG511, 18 h. The gist of the method: as §1
(In general: Dilution methods test growth across graded concentrations, often in twofold steps.)

The subject of series [4] is Enterococcus faecalis. Nature of the series: Antimicrobial activity against Enterococcus faecalis ATCC 49532 assessed after 18 hrs by broth microdilution method. In kind it is functional. To be noted: ATCC 49532, 18 h. The method in brief: as §1
The subject of series [5] is Enterococcus faecalis. Nature of the series: Antimicrobial activity against Enterococcus faecalis ATCC 49532 after 24 hrs by Kirby-Bauer agar diffusion assay. In kind it is functional. The gist of the method:
as §2

In another series the test system is HeLa. The series is described as follows: Cytotoxicity against human HeLa cells. It counts as cell-based.
Series [6] concerns Staphylococcus aureus. Nature of the series: Antimicrobial activity against Staphylococcus aureus SG511 after 24 hrs by Kirby-Bauer agar diffusion assay. In kind it is functional. The gist of the method: as §2

With `C=C(C)C(C)N(O)c1ccc(I)cn1` (racemic), the figures for the MIC90 in the series on Micrococcus luteus [1], against Staphylococcus aureus [3] and against Enterococcus faecalis [4] were 2 µM (≈ 0.608 µg/mL), greater than 128 µM and greater than 128 µM, respectively. The Activity entry in the series with MCF7, in the series with PC-3 and with HeLa was “Non-toxic” in each case. Also, the “diameter of the inhibition zone (DIZ)” value came out at 38 mm with Micrococcus luteus [2], 19 mm in the series with Enterococcus faecalis [5] and 12 mm in the series with Staphylococcus aureus [6].
On to `CO[C@H]1C=CCC[C@@H]1N(OC(C)=O)c1ccc(Br)cn1` (racemic), for which the results for the MIC90 in the series on Micrococcus luteus [1], in the series with Staphylococcus aureus [3] and against Enterococcus faecalis [4] were 32 µM (≈ 10.9 µg/mL), greater than 128 µM and greater than 128 µM, respectively. For the same compound, the Activity result in the series with MCF7, in the series with PC-3 and in the series with HeLa was “Non-toxic” throughout. Moreover, the “diameter of the inhibition zone (DIZ)” value in the series with Micrococcus luteus [2] is reported as 22 mm; in the series with Enterococcus faecalis [5] it was 0 mm; in the series with Staphylococcus aureus [6], 0 mm.
Take `C=C(C)C(C)N(O)c1ccc(Br)c(C)n1` (racemic): the MIC90 (as a rule, the lowest concentration that inhibits either 90% of growth or 90% of the strains tested, depending on the study) in the series on Micrococcus luteus [1] was 4 µM (≈ 1.08 µg/mL); with Staphylococcus aureus [3], greater than 128 µM; with Enterococcus faecalis [4] it was greater than 128 µM. Also, the Activity result with MCF7, with PC-3 and in the series with HeLa was “Non-toxic” each time. Besides, the “diameter of the inhibition zone (DIZ)” value was determined as 35 mm in the series with Micrococcus luteus [2], 12 mm in the series on Enterococcus faecalis [5] and 13 mm in the series on Staphylococcus aureus [6].
Take `CO[C@H]1C=CCC[C@@H]1Nc1ccc(Br)cn1` (racemic): the MIC90 in the series on Micrococcus luteus [1], with Staphylococcus aureus [3] and with Enterococcus faecalis [4] was greater than 128 µM each time. Moreover, the Activity entry in the series on MCF7, with PC-3 and in the series on HeLa was “Non-toxic” throughout. For the same compound, the “diameter of the inhibition zone (DIZ)” value with Micrococcus luteus [2], in the series on Enterococcus faecalis [5] and in the series with Staphylococcus aureus [6] was 0 mm in each case.
For `C=C(C)C(C)N(O)c1ccccn1` (racemic), the values for the MIC90 in the series on Micrococcus luteus [1], with Staphylococcus aureus [3] and against Enterococcus faecalis [4] were 8 µM (≈ 1.43 µg/mL), 128 µM (≈ 22.8 µg/mL) and greater than 128 µM, respectively. Moreover, the Activity result with MCF7, in the series on PC-3 and with HeLa was “Non-toxic” throughout. In addition, the “diameter of the inhibition zone (DIZ)” value was determined as 31 mm in the series with Micrococcus luteus [2], 22 mm in the series on Enterococcus faecalis [5] and 18 mm with Staphylococcus aureus [6].
In the case of `CO[C@H]1C=CCC[C@@H]1N(O)c1ccc(Br)cn1` (racemic), the MIC90 with Micrococcus luteus [1] is 4 µM (≈ 1.2 µg/mL); against Staphylococcus aureus [3], no less than 128 µM; in the series with Enterococcus faecalis [4] it was greater than 128 µM. Besides, the Activity result in the series with MCF7, with PC-3 and with HeLa was “Non-toxic” each time. For the same compound, the “diameter of the inhibition zone (DIZ)” value turned out to be 34 mm in the series on Micrococcus luteus [2], 20 mm with Enterococcus faecalis [5] and 18 mm with Staphylococcus aureus [6].
On to `ON(Cc1ccccc1)c1ccccn1`, for which the MIC90 against Micrococcus luteus [1] is 64 µM (≈ 12.8 µg/mL); against Staphylococcus aureus [3] it was 128 µM (≈ 25.6 µg/mL); in the series with Enterococcus faecalis [4], greater than 128 µM. The Activity result with MCF7, in the series on PC-3 and in the series with HeLa was “Non-toxic” throughout. Moreover, the “diameter of the inhibition zone (DIZ)” value in the series with Micrococcus luteus [2] is listed as 24 mm; in the series on Enterococcus faecalis [5] it was 20 mm; in the series on Staphylococcus aureus [6] it was 18 mm.
Consider `C=C(C)C(C)N(O)c1cccc(CC)n1` (racemic), for which the results for the MIC90 in the series with Micrococcus luteus [1], with Staphylococcus aureus [3] and against Enterococcus faecalis [4] were 2 µM (≈ 0.413 µg/mL), greater than 128 µM and greater than 128 µM, respectively. Further, the Activity result with MCF7, in the series with PC-3 and with HeLa was “Non-toxic” in each case. The “diameter of the inhibition zone (DIZ)” value in the series with Micrococcus luteus [2] is reported as 52 mm; with Enterococcus faecalis [5], 22 mm; in the series with Staphylococcus aureus [6], 11 mm.
For the compound `ON(Cc1ccccc1)Cc1ccccn1`, the MIC90 with Micrococcus luteus [1], against Staphylococcus aureus [3] and in the series with Enterococcus faecalis [4] was greater than 128 µM throughout. The Activity entry in the series with MCF7, in the series with PC-3 and in the series on HeLa was “Non-toxic” in each case. In addition, the “diameter of the inhibition zone (DIZ)” value with Micrococcus luteus [2], in the series on Enterococcus faecalis [5] and in the series with Staphylococcus aureus [6] was 0 mm each time.
Turning to `CC(=O)ON(Cc1ccccc1)c1ccccn1`, the MIC90 was 128 µM (≈ 31 µg/mL) against Micrococcus luteus [1], greater than 128 µM with Staphylococcus aureus [3] and greater than 128 µM against Enterococcus faecalis [4]. For the same compound, the Activity result in the series with MCF7, in the series on PC-3 and in the series with HeLa was “Non-toxic” in each case. Besides, the “diameter of the inhibition zone (DIZ)” value amounted to 20 mm in the series on Micrococcus luteus [2], 11 mm in the series on Enterococcus faecalis [5] and 12 mm in the series on Staphylococcus aureus [6].
On to `ON(Cc1ccccc1)c1cccnc1`, for which the figures for the MIC90 against Micrococcus luteus [1], in the series with Staphylococcus aureus [3] and against Enterococcus faecalis [4] were no less than 128 µM, greater than 128 µM and greater than 128 µM, respectively. For the same compound, the Activity entry with MCF7, in the series on PC-3 and in the series with HeLa was “Non-toxic” in each case. Moreover, the results for the “diameter of the inhibition zone (DIZ)” value in the series with Micrococcus luteus [2], in the series on Enterococcus faecalis [5] and in the series with Staphylococcus aureus [6] were 15 mm, 0 mm and 16 mm, respectively.
As to `C=CCN(O)c1ccccn1`, the MIC90 in the series with Micrococcus luteus [1], in the series on Staphylococcus aureus [3] and in the series on Enterococcus faecalis [4] was greater than 128 µM each time. For the same compound, the Activity result in the series on MCF7, with PC-3 and in the series with HeLa was “Non-toxic” each time. Besides, the entries for the “diameter of the inhibition zone (DIZ)” value in the series on Micrococcus luteus [2], with Enterococcus faecalis [5] and in the series on Staphylococcus aureus [6] were 14 mm, 12 mm and 0 mm, respectively.
`CCCN(O)c1ccccn1`: the MIC90 against Micrococcus luteus [1], against Staphylococcus aureus [3] and in the series on Enterococcus faecalis [4] was greater than 128 µM in each case. Moreover, the Activity result with MCF7, with PC-3 and in the series on HeLa was “Non-toxic” each time. The “diameter of the inhibition zone (DIZ)” value with Micrococcus luteus [2] is 13 mm; in the series with Enterococcus faecalis [5], 0 mm; in the series with Staphylococcus aureus [6], 0 mm.
On to `COc1ccc(CON(Cc2ccccc2)c2ccccn2)cc1`, for which the MIC90 against Micrococcus luteus [1], in the series on Staphylococcus aureus [3] and against Enterococcus faecalis [4] was greater than 128 µM each time. The Activity result with MCF7, with PC-3 and with HeLa was “Non-toxic” throughout. The “diameter of the inhibition zone (DIZ)” value in the series on Micrococcus luteus [2], with Enterococcus faecalis [5] and with Staphylococcus aureus [6] was 0 mm each time.
Turning to `C=C(C)C(C)N(O)c1cc(C)ccn1` (racemic), the values for the MIC90 with Micrococcus luteus [1], in the series on Staphylococcus aureus [3] and with Enterococcus faecalis [4] were 4 µM (≈ 0.769 µg/mL), 128 µM (≈ 24.6 µg/mL) and greater than 128 µM, respectively. Also, the Activity entry in the series on MCF7, in the series on PC-3 and in the series with HeLa was “Non-toxic” each time. Further, the “diameter of the inhibition zone (DIZ)” value in the series with Micrococcus luteus [2] was 29 mm; with Enterococcus faecalis [5], 22 mm; in the series with Staphylococcus aureus [6], 20 mm.
